Reference: article PMC9263996 (iScience, 2022)
Entries after “also recorded” stand apart in the source; their conditions may differ.

Experiments:
MaltOBP24 [1] = target: T1, MaltOBP24 (Monochamus alternatus, UniProt A0A1I9HZN3); assay: Competitive fluorescence-binding assay with 1-NPN probe, recombinant MaltOBP24; settings: MaltOBP24 Ki (dissociation constant), 1-NPN competition, mean ± SEM
T1 sequence (A0A1I9HZN3 1-169): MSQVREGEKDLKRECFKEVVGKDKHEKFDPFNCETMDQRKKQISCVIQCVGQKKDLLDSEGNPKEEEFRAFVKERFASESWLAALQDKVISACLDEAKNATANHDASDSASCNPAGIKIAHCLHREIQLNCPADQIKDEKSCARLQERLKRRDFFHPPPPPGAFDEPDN

DhelOBP10 [2] = target: T2, DhelOBP10 (Dastarcus helophoroides, UniProt A0A1I9HZP4); assay: Competitive fluorescence-binding assay with 1-NPN probe, recombinant DhelOBP10; settings: DhelOBP10 Ki (dissociation constant), 1-NPN competition, mean ± SEM
T2 sequence (A0A1I9HZP4 20-220): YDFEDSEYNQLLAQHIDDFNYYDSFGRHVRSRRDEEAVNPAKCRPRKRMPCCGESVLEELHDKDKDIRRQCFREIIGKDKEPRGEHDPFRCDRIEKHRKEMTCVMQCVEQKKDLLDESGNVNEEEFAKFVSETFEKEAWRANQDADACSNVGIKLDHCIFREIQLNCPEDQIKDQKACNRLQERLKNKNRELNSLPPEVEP
How it was run: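 Recombinant signal-peptide-free DhelOBP10 from E. coli (pET-32b; 1 mM IPTG induction, 12 h at 16°C), dialysed into Tris pH 7.4 or 5.0. […] Ligands (1 mM methanol stock) were added to 0–20 μM; Ki = IC50/(1+[1-NPN]/K1-NPN). Mean ± SEM.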

MaltOBP24 [3] = assay: Fluorescence-quenching spectra assay, MaltOBP24; format: binding, Monochamus alternatus; settings: for quenching mechanism of the interaction with MaltOBP24: change of Ksv with temperature 289–298 K, neutral pH
DhelOBP10 [4] = target: T2, DhelOBP10; assay: Fluorescence-quenching spectra assay, DhelOBP10; format: binding; settings: for ΔS (entropy change): DhelOBP10, pH 7.4; for quenching mechanism of the interaction with DhelOBP10: change of Ksv with temperature 289–298 K, neutral pH; for main acting force between ligand and DhelOBP10: from signs of ΔH and ΔS
How it was run: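 Intrinsic fluorescence of 2 μM recombinant DhelOBP10 in 30 mM Tris-HCl (pH 7.4 or 5.0): excitation 289 nm, slits 15/10 nm, scan 300–500 nm. Ligand aliquots came from 1 mM stock, at 289 and 298 K. Ksv and Kq were taken from Stern–Volmer fits, Ka and n from double-log plots, and ΔG, ΔH, ΔS from thermodynamic equations to assign binding force.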

M. alternatus adults = assay: Y-tube olfactometer binary choice assay, M. alternatus adults; format: in vivo, Monochamus alternatus; settings: for behavioral response of M. alternatus adults in Y-tube: untreated adults, in words
How it was run: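 Field-collected adults kept singly at 25°C on fresh pine twigs. RNAi: 1 μg dsMaltOBP24 or dsGFP injected into the frons of 4-day-old adults under CO₂ narcosis, with non-injected controls, and tested 4 days later. Y-tube with 40 cm stem, 30 cm arms at 60°, airflow 300 mL/min. Odour was 10 µL of 100-fold paraffin-oil dilution versus paraffin oil. Insects had 5 min; ≥30 per sex, each tested once; Chi-square.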

D. helophoroides adults = assay: Y-tube olfactometer binary choice assay, D. helophoroides adults; format: in vivo, Dastarcus helophoroides; settings: for behavioral response of D. helophoroides adults in Y-tube: untreated adults, in words
How it was run: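 Adults reared at 25°C on an artificial diet. RNAi: 4-day-old adults given 300 ng dsDhelOBP10 or dsGFP into the frons, with non-injected controls, and tested 4 days later. Y-tube with 15 cm stem, 12 cm arms at 75°, airflow 300 mL/min per arm. Odour was 10 µL of 100-fold paraffin-oil dilution on filter paper versus paraffin oil. Insects had 5 min; arms swapped; ≥60 insects (30 per sex), each tested once; Chi-square.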

[5] = RNAi, compared with non-injected and dsGFP controls

Molecule	Ki (MaltOBP24 [1]; pH5.0) [µM]	Ki (MaltOBP24 [1]; pH7.4) [µM]	Ki (DhelOBP10 [2]; pH5.0) [µM]	Ki (DhelOBP10 [2]; pH7.4) [µM]	ΔS (entropy change) (DhelOBP10 [4]) [kcal/mol]	Ka (apparent association constant) (DhelOBP10 [4]; DhelOBP10, pH 7.4, 289 K)	Kq (bimolecular quenching constant) (DhelOBP10 [4]; DhelOBP10, pH 7.4, 289 K) [M⁻¹ s⁻¹]	Ksv (quenching constant) (DhelOBP10 [4]; DhelOBP10, pH 7.4, 289 K)	n (number of binding sites) (DhelOBP10 [4]; DhelOBP10, pH 7.4, 289 K)	ΔG (free energy change) (DhelOBP10 [4]; DhelOBP10, pH 7.4, 289 K)	Ka (apparent association constant) (DhelOBP10 [4]; DhelOBP10, pH 7.4, 298 K)	Kq (bimolecular quenching constant) (DhelOBP10 [4]; DhelOBP10, pH 7.4, 298 K) [M⁻¹ s⁻¹]	Ksv (quenching constant) (DhelOBP10 [4]; DhelOBP10, pH 7.4, 298 K)	Ka (apparent association constant) (MaltOBP24 [3]; MaltOBP24, pH 7.4, 289 K)	Kq (bimolecular quenching constant) (MaltOBP24 [3]; MaltOBP24, pH 7.4, 289 K) [M⁻¹ s⁻¹]	Ksv (quenching constant) (MaltOBP24 [3]; MaltOBP24, pH 7.4, 289 K)	Ka (apparent association constant) (MaltOBP24 [3]; MaltOBP24, pH 7.4, 298 K)	Kq (bimolecular quenching constant) (MaltOBP24 [3]; MaltOBP24, pH 7.4, 298 K) [M⁻¹ s⁻¹]	Ksv (quenching constant) (MaltOBP24 [3]; MaltOBP24, pH 7.4, 298 K)	quenching mechanism of the interaction with MaltOBP24 (MaltOBP24 [3])	other results
CC12CCC(CC1=O)C2(C)C (stereo not drawn) [camphor]	> 50	> 50	9.09 ± 1.7	33.8 ± 1.04	–	–	–	–	–	–	–	–	–	–	–	–	–	–	–	–	–
CC1=CCC(=C(C)C)CC1 [α-terpinolene]	–	–	–	–	0.008678	8,904.93 L·mol^−1	5.736e+11	5,736 ± 153.1 L·mol^−1	1.0321 ± 0.0670	−21,851.44 J·mol^−1	2,093.14 L·mol^−1	2.139e+11	2,139 ± 58.09 L·mol^−1	5,449,703.40 L·mol^−1	2.5179e+12	25,179 ± 659.6 L·mol^−1	2,525,092.74 L·mol^−1	2.0347e+12	20,347 ± 501.6 L·mol^−1	static quenching	ΔH (enthalpy change) (DhelOBP10 [4]; DhelOBP10, pH 7.4, 289 and 298 K): −11,356.86 J·mol^−1; n (number of binding sites) (DhelOBP10 [4]; DhelOBP10, pH 7.4, 298 K): 0.9823 ± 0.1034; ΔG (free energy change) (DhelOBP10 [4]; DhelOBP10, pH 7.4, 298 K): −18,944.55 J·mol^−1; quenching mechanism of the interaction with DhelOBP10 (DhelOBP10 [4]): static quenching; main acting force between ligand and DhelOBP10 (DhelOBP10 [4]): electrostatic force; behavioral response of M. alternatus adults in Y-tube (M. alternatus adults): did not affect their behavior; behavioral response of D. helophoroides adults in Y-tube (D. helophoroides adults): did not show preference
(+)-α-pinene	–	–	–	–	–	–	–	–	–	–	–	–	–	–	–	–	–	–	–	dynamic quenching	–

Second part, led by results:

Ki (MaltOBP24 [1]; pH5.0) [µM]	Ki (MaltOBP24 [1]; pH7.4) [µM]	Ki (DhelOBP10 [2]; pH5.0) [µM]	Ki (DhelOBP10 [2]; pH7.4) [µM]	ΔS (entropy change) (DhelOBP10 [4]) [kcal/mol]	Ka (apparent association constant) (DhelOBP10 [4]; DhelOBP10, pH 7.4, 289 K)	Kq (bimolecular quenching constant) (DhelOBP10 [4]; DhelOBP10, pH 7.4, 289 K) [M⁻¹ s⁻¹]	Ksv (quenching constant) (DhelOBP10 [4]; DhelOBP10, pH 7.4, 289 K)	n (number of binding sites) (DhelOBP10 [4]; DhelOBP10, pH 7.4, 289 K)	ΔG (free energy change) (DhelOBP10 [4]; DhelOBP10, pH 7.4, 289 K)	Ka (apparent association constant) (DhelOBP10 [4]; DhelOBP10, pH 7.4, 298 K)	Kq (bimolecular quenching constant) (DhelOBP10 [4]; DhelOBP10, pH 7.4, 298 K) [M⁻¹ s⁻¹]	Ksv (quenching constant) (DhelOBP10 [4]; DhelOBP10, pH 7.4, 298 K)	Molecule	Ka (apparent association constant) (MaltOBP24 [3]; MaltOBP24, pH 7.4, 289 K)	Kq (bimolecular quenching constant) (MaltOBP24 [3]; MaltOBP24, pH 7.4, 289 K) [M⁻¹ s⁻¹]	Ksv (quenching constant) (MaltOBP24 [3]; MaltOBP24, pH 7.4, 289 K)	Ka (apparent association constant) (MaltOBP24 [3]; MaltOBP24, pH 7.4, 298 K)	Kq (bimolecular quenching constant) (MaltOBP24 [3]; MaltOBP24, pH 7.4, 298 K) [M⁻¹ s⁻¹]	Ksv (quenching constant) (MaltOBP24 [3]; MaltOBP24, pH 7.4, 298 K)	quenching mechanism of the interaction with MaltOBP24 (MaltOBP24 [3])	other results
> 50	22.1 ± 3.21	8.29 ± 1.99	24.5 ± 2.44	–	–	–	–	–	–	–	–	–	C=C1C2CCC(C2)C1(C)C (stereo not drawn) [camphene]	–	–	–	–	–	–	–	–
22.4 ± 2.29	24.3 ± 3.95	3.93 ± 0.71	28.7 ± 1.12	–	–	–	–	–	–	–	–	–	C=CC(=C)CCC=C(C)C [myrcene]	–	–	–	–	–	–	–	–
–	–	–	–	0.01694	2,071.51 L·mol^−1	3.742e+11	3,742 ± 92.59 L·mol^−1	0.9404 ± 0.0271	−18,347.45 J·mol^−1	2,011.77 L·mol^−1	2.913e+11	2,913 ± 190.8 L·mol^−1	(+)-fenchone	3,312,799.36 L·mol^−1	2.4531e+12	24,531 ± 303.9 L·mol^−1	2,154,595.09 L·mol^−1	1.4813e+12	14,813 ± 141.8 L·mol^−1	static quenching	n (number of binding sites) (DhelOBP10 [4]; DhelOBP10, pH 7.4, 298 K): 0.9471 ± 0.0676; ΔG (free energy change) (DhelOBP10 [4]; DhelOBP10, pH 7.4, 298 K): −18,846.32 J·mol^−1; quenching mechanism of the interaction with DhelOBP10 (DhelOBP10 [4]): static quenching; main acting force between ligand and DhelOBP10 (DhelOBP10 [4]): hydrophobic; attraction index to M. alternatus after silencing MaltOBP24 (M. alternatus adults; [5]): significantly decreased; behavioral response of M. alternatus adults in Y-tube (M. alternatus adults): significantly attracted; also recorded: could attract adults; attraction to D. helophoroides after silencing DhelOBP10 (D. helophoroides adults; [5]): significantly decreased; behavioral response of D. helophoroides adults in Y-tube (D. helophoroides adults): significantly attracted; also recorded: significant preference
